The text below walks through data of ChEMBL document CHEMBL3853320, “Discovery of Imidazoquinolines as a Novel Class of Potent, Selective, and in Vivo Efficacious Cancer Osaka Thyroid (COT) Kinase Inhibitors” (J Med Chem, 2016).

Data set [1] can be described thus: Protein binding in human plasma at 5 uM after 4 hrs by rapid equilibrium dialysis method. The class given is ADME, cell-free. To be noted: read-out: PPB (converted).
Data set [2] deals with T1, Mitogen-activated protein kinase kinase kinase 8 (Homo sapiens, UniProt P41279). Kind of data set: Inhibition of COT in LPS-stimulated human PBMC assessed as reduction in TNFalpha release incubated for 1 hr followed by stimulation with LPS for 4 hrs by HTRF assay. The procedure, abridged:
(§1)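 Primary human PBMCs were stimulated with LPS. Read-outs were pERK, TNFα release, or p65 phosphorylation, each reported as IC50.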

The target of data set [3] is T1, Mitogen-activated protein kinase kinase kinase 8. Kind of data set: Inhibition of human COT (66 to 395 residues) expressed in Sf21 cells using 5-Fluo-Ahx-AGAGSGQLIDSNleANSFVGTR-NH2 as substrate after 60 mins by caliper microfluidic mobility shift assay.
Data set [4] is described as follows: Octanol-water partition coefficient, log P of the compound by shake-flask method. The data set is classed as physicochemical.
Data set [5] in a line: Equilibrium solubility of the compound at pH 1 after 16 hrs by mass spectrometric analysis. The data set is classed as physicochemical. To be noted: buffer, pH 1, 16 h.
In data set [6] the target is T1, Mitogen-activated protein kinase kinase kinase 8. Kind of data set: Inhibition of COT in LPS-stimulated human whole blood assessed as reduction in TNFalpha release incubated for 30 mins followed by stimulation with LPS for 3 hrs by HTRF assay. The data set is classed as tissue-based. The procedure, abridged: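 Human whole blood was stimulated with LPS, and TNFα release was measured as IC50.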

The target is the same in data set [7]. Kind of data set: Inhibition of COT in LPS-stimulated human PBMC assessed as reduction in ERK1/2 phosphorylation incubated for 60 mins followed by LPS stimulation for 12 mins by flow cytometric analysis. A digest of the protocol:
as §1

The nature of data set [8]: Equilibrium solubility of the compound at pH 4 after 16 hrs by mass spectrometric analysis. The following applies: buffer. The class given is physicochemical.
Data set [9] in a line: Equilibrium solubility of the compound at pH 6.8 after 16 hrs by mass spectrometric analysis. The data set is classed as physicochemical. The following applies: buffer.
Data set [10] is described as follows: Drug metabolism in human liver S9 fraction assessed as 1-(2-(1-morpholinopropan-2-ylamino)benzo[d]thiazol-6-yl)-8-(pyridin-4-yl)-1H-imidazo[4,5-c][1,7]naphthyridin-4(5H)-one metabolite formation in presence of aldehyde oxidase inhibitor raloxifene. The class given is ADME, subcellular. A digest of the protocol:
(§2)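 M1 formation was measured in liver S9 incubations with no NADPH added, in the presence of the aldehyde oxidase inhibitor raloxifene. The rat S9 fraction received 10 μM raloxifene. The human S9 fraction was tested at two raloxifene concentrations.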

A short description of data set [11]: Drug metabolism in Sprague-Dawley rat liver S9 fraction assessed as 1-(2-(1-morpholinopropan-2-ylamino)benzo[d]thiazol-6-yl)-8-(pyridin-4-yl)-1H-imidazo[4,5-c][1,7]naphthyridin-4(5H)-one metabolite formation in presence of aldehyde oxidase inhibitor raloxifene at 10 uM. The data set is classed as ADME, subcellular. To be noted: s9, 10 µM. The procedure, abridged:
as §2

T1 sequence (P41279 whole entry): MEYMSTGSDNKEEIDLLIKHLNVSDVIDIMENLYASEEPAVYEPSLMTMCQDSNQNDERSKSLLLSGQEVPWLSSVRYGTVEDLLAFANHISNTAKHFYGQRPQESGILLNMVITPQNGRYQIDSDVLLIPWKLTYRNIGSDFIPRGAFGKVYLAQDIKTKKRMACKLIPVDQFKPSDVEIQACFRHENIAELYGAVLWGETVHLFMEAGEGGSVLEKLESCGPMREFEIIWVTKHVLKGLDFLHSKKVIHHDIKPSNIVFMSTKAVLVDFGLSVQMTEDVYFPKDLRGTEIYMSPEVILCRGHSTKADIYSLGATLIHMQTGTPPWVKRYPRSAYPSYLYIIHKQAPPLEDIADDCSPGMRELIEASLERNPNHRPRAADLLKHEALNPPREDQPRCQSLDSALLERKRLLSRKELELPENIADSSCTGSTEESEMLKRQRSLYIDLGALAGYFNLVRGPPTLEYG

For `c1ccc(-c2cc3c(cn2)ncc2ncn(-c4ccc5nc(NCCN6CCOCC6)sc5c4)c23)cc1`, the fraction unbound at 4 h, 5 µM in data set [1] is less than 0.01. In addition, the IC50 in [2] is 270 nM; in data set [3], 16 nM; in [6], 2500 nM; in data set [7], 280 nM. Moreover, the logP in data set [4] amounted to 4.6. In addition, the solubility result in data set [5] is “Soluble”. Further, the solubility (thermodynamic) at 16 h in data set [8] was greater than 1000 µM; in data set [9], less than 4 µM.

In the case of `O=C(c1ccc(OCCN2CCCCC2)cc1)c1c(-c2ccc(O)cc2)sc2cc(O)ccc12` [RALOXIFENE], the results for the Drug metabolism entry in [10] and in [11] were “Metabolite_Notdetected” and “Metabolite_Detected”, respectively.
